Screening results as filed in PubChem BioAssay.
Shown are actives, neighbours in structure and some others; about 3.7% of the full set was active somewhere.
WT yeast gro inh: growth inhibition of WT yeast, mitochondrial fusion screen. mitochondrial fusion phenotypic screen, WT strain. inhibition, % at 10 µM. 190,000 compounds, 2.1% hits; in the data active means inhibition above about 58%; tested in S. cerevisiae
RBBP9 inh: blocks human serine hydrolase RBBP9; 220,000 compounds, 0.2% hits; AID 1515; recombinant RBBP9, FP-Rh probe fluorescence polarization; inhibition, % at 7.94 µM;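 active means inhibition above the campaign mean of all tested compounds plus 3 SD, cut at about 14% in these data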;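 further: plate controls were DMSO wells with RBBP9 for no effect and wells lacking RBBP9 protein for full effect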
Target sequence (O75884 whole entry, looked up): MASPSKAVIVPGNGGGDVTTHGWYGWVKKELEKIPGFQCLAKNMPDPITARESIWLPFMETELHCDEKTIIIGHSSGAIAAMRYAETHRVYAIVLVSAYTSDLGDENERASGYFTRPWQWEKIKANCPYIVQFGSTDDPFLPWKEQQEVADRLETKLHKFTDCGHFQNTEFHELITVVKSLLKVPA
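Material: RBBP9 protein. Amount: RBBP9 at 2.5 µM in dispensed solution, before mixing. Schedule: 30 min then 45 min, 25 °C. Medium: Tris buffer pH 8.0, NaCl, Pluronic. Measured by: fluorescence polarization. Measure: percent inhibition from mP, scaled between DMSO and no-protein wells. Replication: one well per compound.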
eIF4E-4G inh: inhibitors of eIF4E and eIF4G interaction in translation initiation; P63073+Q04637; TR-FRET eIF4E-eIF4GI(517-606) binding, 2 h; inhibition, % at 21.7 µM; 220,000 compounds, 0.37% hits;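 further: 0% = full FRET control wells and 100% = background wells lacking eIF4GI fragment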
14-3-3 Bad inh: disrupts binding of bovine 14-3-3 zeta to phospho-Bad peptide | TR-FRET 14-3-3zeta/Dy647-pBad peptide displacement, 1 h | inhibition, % at 21.7 µM | 220,000 compounds, 0.71% hits;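 active means inhibition above about 70%, limit read from the data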;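 further: 0% = full 14-3-3 plus peptide FRET controls and 100% = background without 14-3-3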
Target sequence (P63103 whole entry, looked up): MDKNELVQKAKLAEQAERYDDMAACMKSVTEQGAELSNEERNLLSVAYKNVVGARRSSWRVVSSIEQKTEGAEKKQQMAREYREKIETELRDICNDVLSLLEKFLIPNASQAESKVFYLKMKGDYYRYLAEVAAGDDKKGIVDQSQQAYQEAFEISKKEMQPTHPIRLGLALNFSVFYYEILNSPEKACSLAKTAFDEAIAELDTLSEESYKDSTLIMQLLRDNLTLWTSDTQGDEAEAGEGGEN
p47phox inh: blocks human p47phox regulatory protein of NADPH oxidases | P14598 | p47phox/p22phox peptide binding, fluorescence polarization, 2 h | inhibition, % at 24.7 µM | 220,000 compounds, 0.53% hits;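 further: 0% = p47phox with labelled peptide and 100% = labelled peptide alone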
EBV gp42 block: blocks Epstein-Barr virus glycoprotein 42 binding. AID 1085. 220,000 compounds, 0.42% hits. Q1HVG2. Fluorescence polarization binding assay, mP read-out. inhibition, % (tested at 21.74 µM); in the data active means inhibition above about 50%
Target sequence (Q1HVG2 whole entry, looked up): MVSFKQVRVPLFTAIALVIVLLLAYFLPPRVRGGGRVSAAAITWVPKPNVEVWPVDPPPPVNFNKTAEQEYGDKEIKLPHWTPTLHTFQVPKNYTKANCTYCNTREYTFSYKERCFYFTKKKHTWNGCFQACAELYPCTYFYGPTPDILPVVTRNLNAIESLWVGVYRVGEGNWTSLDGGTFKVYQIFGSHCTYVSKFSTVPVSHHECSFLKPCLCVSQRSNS
* marks the source's active call; other numbers are inactive results; x = no result given; [ ] = another dose, or the depositor's remark.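 How the source made its calls, unless noted: active means inhibition above about 30% (limit read from the data); inactive means the rest.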

SMILES | WT yeast gro inh | RBBP9 inh | eIF4E-4G inh | 14-3-3 Bad inh | p47phox inh | EBV gp42 block
COc1cc(Cl)cc(NC(=O)CCN2CCN(C)CC2)c1 | 17.0 | -3.1 | 5.6 | 76.5* | 4.4 | -3.6
CCOC(=O)C1=C(C)NC(=S)N(C(C)=O)C1c1ccc(Cl)cc1 (configuration not stated) | -6.5 | -13.1 | 1.6 | 14.4 | 9.0 | 5.4
O=c1c(-c2ccc(Cl)cc2)coc2c(CN3CCOCC3)c(O)ccc12 | 3.3 | -12.3 | 7.3 | -0.9 | -12.1 | -5.5
COc1ccc(CN2C(=O)c3cccnc3C2Nc2ccc(OC)c(Cl)c2)cc1 (configuration not stated) | 5.7 | 4.6 | -4.3 | 83.1* | -3.3 | 1.6
CC1(C)CC(=O)C2=C(C1)NC1=C(C(=O)c3ccccc31)C2c1cc([N+](=O)[O-])ccc1O (configuration not stated) | x | 1.3 | -1.3 | -5.0 | -9.2 | 2.7
COCCOc1cc2ncnc(N3CCC(C(=O)O)CC3)c2cc1OCCOC | x | -1.2 | -2.6 | -0.8 | -6.6 | -8.3
O=C(c1ccccc1)N1CCCC(c2ccc(Cl)cc2)=N1 | 42.0 | -3.0 | 3.6 | 5.0 | -10.2 | -3.3
COc1cc(NC2c3ncccc3C(=O)N2Cc2ccco2)cc(OC)c1 (configuration not stated) | 16.6 | -1.7 | 1.0 | 82.4* | -2.1 | -11.6
CCSc1nnc(-c2cc(Br)ccc2NC(C)=O)c(=O)[nH]1 | x | -9.9 | 96.0* | 3.8 | -8.8 | -6.5
CCCCOc1ccc(CONS(=O)(=O)c2ccc(NC(C)=O)cc2)cc1Cl | 73.9* | -48.5 | -0.6 | 12.2 | -2.7 | 12.4
O=C1CCCC/C1=C/NCc1ccc(F)cc1 | -14.0 | -6.4 | -3.0 | -2.2 | -1.9 | -13.3
COc1ccc(OC)c(Nc2ncnc3sc(-c4ccccc4)cc23)c1 | 16.6 | -6.7 | 38.4* | 80.2*[fluorescence artefact?] | -15.1 | -17.9
O=C(CCC1N=C2c3ccccc3N=C(SCc3cccc(Cl)c3)N2C1=O)NCc1ccco1 (configuration not stated) | 58.7* | -21.7 | -11.3 | -16.0 | -4.1 | -2.4
O=C(COc1ccc(Cl)cc1)Nc1nnc(-c2ccco2)o1 | 5.7 | -11.3 | -3.9 | 45.8 | 3.7 | 0.6
O=C(CSc1nncc2ccccc12)N1CCCCC1 | -21.0 | -9.9 | -3.4 | -12.8 | 6.1 | 2.2
C#CCOCCOCCOCCNc1nc(N2CCN(C(=O)[C@H]([C@@H](C)CC)n3cc([C@@H](N)Cc4ccc(O)cc4)nn3)CC2)nc(N2CCN(C(=O)[C@H](CCCCN)n3cc([C@@H](N)CC(C)C)nn3)CC2)n1 | -6.5 | 1.0 | -2.4 | 7.8 | 18.4 | -11.6
Cc1ccc(NC(=O)Nc2ccccc2)cc1[N+](=O)[O-] | -6.3 | -5.7 | -3.1 | 11.6 | -19.1 | -15.1
CCOC(=O)C1C(=O)C=C(/C=C/c2ccc(N(C)C)cc2)CC1c1ccccc1 (configuration not stated) | -32.1 | -8.5 | 5.9 | -7.4 | -115.3 | 103.2*
Cc1cc(NS(=O)(=O)c2ccc(Cl)cc2)nn1CC(=O)NCc1ccco1 | -1.9 | -4.9 | -2.0 | 1.1 | 55.3* | -6.9
CCN1CC=C2C(C#N)=C(N)C(C#N)(C#N)C(CCc3ccccc3)C2C1 (configuration not stated) | 5.7 | 2.7 | 10.7 | -4.8 | -27.0 | 81.1*
COc1ccccc1-n1cc([C@@H]2C[C@H]3CN(c4ccccc4)C(=O)[C@]34CCCN24)cn1 | 5.4 | -7.6 | -0.6 | -8.9 | -157.5 | -34.1
CCc1cc2c(=O)c(-c3cscn3)coc2cc1O | 69.0* | -6.5 | 8.4 | -6.1 | -11.4 | -19.9
Cc1ncc([N+](=O)[O-])n1Cc1ccc(Br)cc1 | 20.8 | -0.5 | 3.9 | 2.1 | 2.8 | -8.8
CCCCCCCCOC(=O)c1c(CSC(=N)N)n(C)c2cc(Br)c(OC(C)=O)cc12 | x | -10.8 | -1.9 | 85.2* | 87.5* | -19.4
CCc1cc(SC#N)ccc1N | -6.0 | -8.6 | 0.1 | -11.3 | -3.5 | -2.8
SMILES | WT yeast gro inh | RBBP9 inh | eIF4E-4G inh | 14-3-3 Bad inh | p47phox inh | EBV gp42 block
Cc1ccc(CNc2ccc(N3C(=O)CCCC3=O)cc2[N+](=O)[O-])cc1 | 11.0 | -6.8 | -5.2 | -22.4 | -20.2 | -5.3
O=C(CCO)c1ccc(O)cc1 | 0.0 | 0.3 | 10.2 | 74.5* | -13.9 | 9.7
CCOC(=O)c1c(C)[nH]c(C(=O)COC(=O)c2ccc(O)cc2)c1C | x | -8.3 | 2.5 | 81.6* | -13.8 | -11.8
CC(=O)N(C1=C(N2CCOCC2)C(=O)c2ccccc2C1=O)c1ccc(C(=O)O)cc1 | x | -2.1 | 35.8* | 0.1 | 4.1 | -8.8
Cc1ccccc1C(=O)NC(=S)NCCC1=CCCCC1 | 71.2* | 3.9 | 0.8 | -2.8 | x | -5.5
COc1ccc(C2SCC(=O)N2CC23CC4CC(CC(C4)C2)C3)cc1 (configuration not stated) | 76.3* | -7.4 | 3.9 | -10.9 | -11.1 | 9.6
CCNc1ccc(C(=O)OCC(=O)NCc2ccc(C)cc2)cc1[N+](=O)[O-] | -3.2 | -12.4 | 2.5 | 5.1 | -4.8 | -4.4
COc1cccc(NC(=O)CSc2nc3c(c(-c4ccco4)c2C#N)CCCC3)c1 | 75.7* | -6.3 | 6.3 | 4.0 | -32.0 | -17.3
O=C(COc1ccc(Cl)cc1Cl)NNC(=S)NCc1ccco1 | 75.8* | -7.6 | -5.2 | -9.5 | -23.3 | 0.5
CN1C[C@@H]2C(c3ccccc3)C3(c4ccc(C#N)cc4)CC2(C3)[C@H]1c1ccccc1 (some centres not stated) | x | x | -0.2 | -2.2 | -20.2 | -19.7
C=CCNC(=O)COc1cc(C)ccc1C | -10.2 | -3.2 | 39.6* | 33.1 | -1.4 | 2.1
CN(C)CCOC(=O)c1ccc2c(c1)S(=O)(=O)c1ccccc1C2=O | x | 5.0 | 35.0* | 5.0 | 4.0 | -8.4
CC(=O)c1cccc(NC(=O)C2C(c3ccccc3)C2(Cl)Cl)c1 (configuration not stated) | 36.2 | -7.0 | -0.8 | -5.7 | -4.2 | 8.2
CC/C(=N\NC(=S)Nc1ccc(OC)cc1)c1ccc(OC(F)F)cc1 | 48.6 | -3.8 | -1.4 | 0.0 | -8.6 | -4.8
COc1ccc(C(=O)NCC(=O)N2CCc3ccccc3C2)cc1 | -4.3 | -5.4 | -0.4 | -1.3 | 78.7* | 11.7
CCOc1ccccc1NC(=O)C(OC(=O)c1ccc(O)cc1)c1ccccc1 (configuration not stated) | 77.4* | -16.7 | 3.7 | 12.8 | -38.1 | -17.3
CCC1(c2ccc(Cl)cc2)NC(=S)N(c2ccc(C)cc2)N1 (configuration not stated) | 67.8* | 7.3 | 2.2 | -6.2 | -12.7 | 5.5
Cc1cc(=O)oc2cc(OCC(=O)Nc3ccc(S(=O)(=O)N(C)C)cc3)ccc12 | x | 0.9 | -2.0 | 20.0 | 5.4 | 1.5
Cc1ccc(C)n1-c1cc(S(=O)(=O)N2CCOCC2)ccc1N1CCCC1 | 4.7 | -9.8 | -17.7 | -22.3 | -16.2 | 95.5*
Cc1nn(Cc2ccccc2)c(Cl)c1C(=O)NCc1ccco1 | 1.7 | -10.3 | -0.1 | -4.1 | -10.4 | -7.2
CCN(CC)c1ccc([N+](=O)[O-])cc1C(=O)N1CCOCC1 | -4.5 | -4.9 | 1.2 | 5.7 | 4.9 | -4.2
COc1ccc(C2C(C(=O)c3ccccc3)N3c4ccccc4C=CC3C2[N+](=O)[O-])cc1 (configuration not stated) | 12.3 | -2.4 | 4.0 | -18.9 | -11.9 | -94.7
N=C(N)N=Nc1c(O)[nH]c2ccc(Br)cc12 | 0.3 | -4.9 | 1.4 | -6.9 | -7.5 | -0.6
